Among the data in ChEMBL document CHEMBL4014306, “Pyrazolopyrimidines as Potent Stimulators for Transient Receptor Potential Canonical 3/6/7 Channels” (J Med Chem, 2017) are Activity and inhibition values, retold here.

Calls of active or inactive are those of the source. The calls are words filed in the database; no cut-off is given here.

The target of experiment [1] is T1, Short transient receptor potential channel 5 (Homo sapiens) (UniProt Q9UL62).
T1 sequence (whole entry): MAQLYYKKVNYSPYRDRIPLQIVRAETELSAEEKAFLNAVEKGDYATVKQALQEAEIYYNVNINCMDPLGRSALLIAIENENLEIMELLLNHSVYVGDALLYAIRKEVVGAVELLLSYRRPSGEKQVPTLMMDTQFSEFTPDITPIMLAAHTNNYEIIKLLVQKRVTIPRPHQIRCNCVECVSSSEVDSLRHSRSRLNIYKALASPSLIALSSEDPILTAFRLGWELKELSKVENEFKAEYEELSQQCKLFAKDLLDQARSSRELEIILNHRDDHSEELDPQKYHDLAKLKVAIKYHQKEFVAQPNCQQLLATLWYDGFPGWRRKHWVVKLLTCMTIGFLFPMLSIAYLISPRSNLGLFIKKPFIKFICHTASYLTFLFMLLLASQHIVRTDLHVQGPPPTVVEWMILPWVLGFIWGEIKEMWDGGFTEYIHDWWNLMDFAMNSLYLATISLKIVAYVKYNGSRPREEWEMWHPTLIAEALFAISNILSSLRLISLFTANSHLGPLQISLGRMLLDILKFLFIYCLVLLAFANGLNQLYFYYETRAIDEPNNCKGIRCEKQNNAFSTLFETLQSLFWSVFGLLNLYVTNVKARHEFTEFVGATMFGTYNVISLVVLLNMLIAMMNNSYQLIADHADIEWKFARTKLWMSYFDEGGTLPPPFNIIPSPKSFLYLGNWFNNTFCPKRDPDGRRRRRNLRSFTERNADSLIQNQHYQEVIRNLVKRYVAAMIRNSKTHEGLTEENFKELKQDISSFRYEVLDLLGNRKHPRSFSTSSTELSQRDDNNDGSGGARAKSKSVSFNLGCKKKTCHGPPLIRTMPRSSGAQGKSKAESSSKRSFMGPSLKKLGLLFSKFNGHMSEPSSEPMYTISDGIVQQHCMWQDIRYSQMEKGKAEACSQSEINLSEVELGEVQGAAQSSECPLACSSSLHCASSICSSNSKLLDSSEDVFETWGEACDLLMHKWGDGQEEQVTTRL
Put plainly: Agonist activity at human TRPC5 expressed in HEK293 cells assessed as induction of membrane depolarization at 33 uM measured for 2.5 mins by FLIPR membrane potential dye-based fluorescence assay. The format is cell-based.

Experiment [2] concerns the target T2, Short transient receptor potential channel 4 (Mus musculus) (UniProt Q9QUQ5).
T2 sequence (whole entry): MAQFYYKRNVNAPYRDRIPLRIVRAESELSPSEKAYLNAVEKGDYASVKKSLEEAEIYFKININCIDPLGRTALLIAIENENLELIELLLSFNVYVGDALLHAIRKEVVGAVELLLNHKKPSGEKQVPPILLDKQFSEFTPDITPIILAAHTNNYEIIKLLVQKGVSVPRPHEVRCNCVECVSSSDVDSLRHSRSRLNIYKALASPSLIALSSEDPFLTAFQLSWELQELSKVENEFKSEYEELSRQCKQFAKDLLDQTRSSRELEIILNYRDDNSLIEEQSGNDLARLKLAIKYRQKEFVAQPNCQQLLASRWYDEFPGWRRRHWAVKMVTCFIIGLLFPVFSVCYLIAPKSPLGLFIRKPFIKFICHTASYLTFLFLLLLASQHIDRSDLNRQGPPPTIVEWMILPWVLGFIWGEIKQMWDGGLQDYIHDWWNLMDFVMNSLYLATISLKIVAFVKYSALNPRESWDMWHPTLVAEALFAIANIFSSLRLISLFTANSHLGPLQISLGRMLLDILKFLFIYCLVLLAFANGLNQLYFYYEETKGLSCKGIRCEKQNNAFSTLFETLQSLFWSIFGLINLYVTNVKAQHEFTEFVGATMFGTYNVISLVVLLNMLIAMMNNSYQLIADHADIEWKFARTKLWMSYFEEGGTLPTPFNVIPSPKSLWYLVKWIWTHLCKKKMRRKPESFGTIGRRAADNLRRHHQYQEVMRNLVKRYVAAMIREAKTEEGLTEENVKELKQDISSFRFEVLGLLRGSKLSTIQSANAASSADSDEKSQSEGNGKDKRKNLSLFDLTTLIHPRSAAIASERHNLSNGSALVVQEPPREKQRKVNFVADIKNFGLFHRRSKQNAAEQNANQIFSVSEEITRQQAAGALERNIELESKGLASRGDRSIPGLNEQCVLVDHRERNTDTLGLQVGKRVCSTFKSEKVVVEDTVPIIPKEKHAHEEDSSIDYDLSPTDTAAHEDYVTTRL
Put plainly: Inhibition of mouse TRPC4beta expressed in HEK293 cells co-expressing MOR assessed as decrease in DAMGO-evoked membrane depolarization at 22 uM preincubated for 2 mins followed by DAMGO addition measured for 2.5 mins by FLIPR membrane potential dye-based fluorescence assay relative to control. The format is cell-based. In a few lines: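 Same TRP panel as for the stimulation tests, with FMP dye for TRPC4 and M5 and Fluo8-AM for TRPA1, V1 and M8. Compound applied for 2 min before the channel agonist (TRPC4: 1 μM DAMGO). Inhibition of the agonist response measured on a FlexStation at 32 °C.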

Turning to `CCOC(=O)N1CCC(c2cc(O)n3nc(C)c(-c4ccc(F)cc4)c3n2)CC1`, the outcome in experiment [1] was inactive. In general, inhibition refers to how much of the control response was suppressed. As for `CCOC(=O)N1CCC(c2cc(O)n3nc(C)c(-c4ccc(C(F)(F)F)cc4)c3n2)CC1`, in experiment [1], the outcome was inactive. In experiment [2], the inhibition was determined as 33%.

On to `Cc1nn2c(O)cc(C3CCN(C(=O)OCc4ccccc4)CC3)nc2c1-c1ccc(F)cc1`, for which, in experiment [1], the outcome was inactive. Moreover, the inhibition in experiment [2] came to 13%. Regarding `Cc1nn2c(O)cc(C3CCN(C(=O)OCc4ccccc4)CC3)nc2c1-c1ccc(Cl)cc1`, in experiment [1], the result was inactive.
